Laboratory results from ChEMBL document CHEMBL1157958, “Phenolic compounds from the roots of Lindera fruticosa” (J Nat Prod, 2006).

Key:
[1] = target: T1, Sterol O-acyltransferase 1 (Homo sapiens) (UniProt P35610); assay: Inhibition of human ACAT1 at 0.4 mM
T1 sequence (whole entry): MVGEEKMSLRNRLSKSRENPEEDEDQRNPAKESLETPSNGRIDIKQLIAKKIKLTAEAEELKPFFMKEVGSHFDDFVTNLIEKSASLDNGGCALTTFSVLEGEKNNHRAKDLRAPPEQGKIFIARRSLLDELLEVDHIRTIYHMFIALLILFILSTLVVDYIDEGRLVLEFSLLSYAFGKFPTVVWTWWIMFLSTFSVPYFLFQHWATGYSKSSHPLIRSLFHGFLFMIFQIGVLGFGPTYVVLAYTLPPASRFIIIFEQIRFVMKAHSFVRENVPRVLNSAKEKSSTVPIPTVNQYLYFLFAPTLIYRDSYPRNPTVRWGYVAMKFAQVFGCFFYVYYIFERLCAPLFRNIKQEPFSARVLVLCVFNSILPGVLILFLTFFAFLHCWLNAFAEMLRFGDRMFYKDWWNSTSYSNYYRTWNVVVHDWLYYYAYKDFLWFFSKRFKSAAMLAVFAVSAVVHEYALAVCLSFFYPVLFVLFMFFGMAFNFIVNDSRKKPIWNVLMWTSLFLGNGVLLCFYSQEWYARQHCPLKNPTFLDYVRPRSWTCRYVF
Outline: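 Human ACAT-1 inhibition, run by the Brecher and Chan method with slight modifications. Test concentration 0.4 mM; read-out is percent inhibition; data are mean ± standard deviation of three replicates.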

[2] = Antioxidant activity assessed as inhibition of LDL oxidation; assay type: functional
Outline: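 LDL oxidation inhibition, run by a literature method with slight modifications. IC50 in µM; data are mean ± standard deviation of three replicates.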

| inhibition [1] | IC50 [2] | Structure (SMILES) |
| --- | --- | --- |
| 43% | 48.1 µM | COc1cc(OC)cc(-c2ccccc2)c1 |
| 30% | 15.5 µM | COc1cc(O)cc(-c2ccccc2)c1 |
| 54% | 524 µM | COc1c(C(=O)c2ccccc2)ccc2c1OCO2 |
|  | 4.3 µM | CC(C)(Sc1cc(C(C)(C)C)c(O)c(C(C)(C)C)c1)Sc1cc(C(C)(C)C)c(O)c(C(C)(C)C)c1 [PROBUCOL] |
| 31% | 386 µM | O=c1c2cc(O)ccc2oc2cccc(O)c12 |
| 46% | 478 µM | COc1cccc(O)c1C(=O)OCc1ccccc1 |
| 7% | 25.5 µM | COc1c(O)ccc2oc3c(O)cc(O)cc3c(=O)c12 |
| 31% | 192 µM | COc1c([C@@H](O)c2ccccc2)ccc2c1OCO2 |
